Experimental data published in ChEMBL document CHEMBL5120858, “Structure-activity relationship and antitumor activity of 1,4-pyrazine-containing inhibitors of histone acetyltransferases P300/CBP” (Eur J Med Chem, 2022).
Active and inactive are the calls of the source. No cut-off for these calls is given here.

How the values were obtained:
[1] = biological target: T1, Histone acetyltransferase p300 (Homo sapiens, UniProt Q09472); assay: Inhibition of human p300 HAT domain (1195 to 1673 residues) using histone H3 peptide and acetyl-coA as substrates preincubated for 10 mins followed by substrate addition and measured after 30 mins by beckman scintillation counting analysis
In short: (§1)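 Radiometric HAT assay. Enzyme at 10 nM was preincubated with graded compound for 10 min at 25 °C in 50 mM phosphate pH 7.0 with 0.01% Brij-35. Reaction started with H3 (1-21) peptide (20 μM) plus Ac-CoA (1 μM ³H-Ac-CoA + 19 μM unlabelled) and run 30 min at 25 °C. Stopped with formic acid, spotted on P81 paper, washed with NaHCO₃ and scintillation counted. IC₅₀ from sigmoidal fit, mean of ≥3 experiments.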

[2] = biological target: T1, Histone acetyltransferase p300; assay: Inhibition of human p300 HAT domain (1195 to 1673 residues) at 10 uM using histone H3 peptide and acetyl-coA as substrates preincubated for 10 mins followed by substrate addition and measured after 30 mins by beckman scintillation counting analysis relative to control; settings: time 40.0 min
In short: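 Single-concentration screen at 10 μM in the radiometric p300 HAT domain assay: enzyme 10 nM, pH 7.0 phosphate/Brij-35, 10 min preincubation, then H3(1-21) peptide 20 μM plus ³H/unlabelled Ac-CoA (20 μM total), 30 min at 25 °C. Filter-bound ³H-acetylated peptide was counted, and the value is given as % inhibition.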

[3] = biological target: T1, Histone acetyltransferase p300; assay: Inhibition of biotinylated histone H4 peptide binding to His-tagged human p300 HAT domain (1195 to 1673 residues) assessed as reduction in alpha signal incubated for 1 hr by amplified luminescent proximity homogeneous assay
In short: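 AlphaScreen binding assay in PBS with 0.5% BSA: His6-tagged p300 HAT (125 nM) on nickel chelate acceptor beads and biotinylated H4 peptide (30 nM) on streptavidin donor beads, with a dilution series of compound. After 1 h, signal was read with excitation at 680 nm and emission at 570 nm, and IC50 came from a sigmoidal dose-response fit.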

CREB-binding protein = CREB-binding protein (Homo sapiens, UniProt Q92793); assay: Inhibition of human CBP-HAT domain using histone H3 peptide and acetyl-coA as substrates preincubated for 10 mins followed by substrate addition and measured after 30 mins by beckman scintillation counting analysis; in short: as §1
[4] = biological target: Histone acetyltransferase KAT2B (Homo sapiens, UniProt Q92831); assay: Inhibition of human PCAF using histone H3 peptide and acetyl-coA as substrates preincubated for 10 mins followed by substrate addition and measured after 30 mins by beckman scintillation counting analysis; in short: as §1
[5] = biological target: Histone acetyltransferase KAT6A (Homo sapiens, UniProt Q92794); assay: Inhibition of human Myst3 using histone H3 peptide and acetyl-coA as substrates preincubated for 10 mins followed by substrate addition and measured after 30 mins by beckman scintillation counting analysis; in short: as §1
Kasumi 1 [6] = assay: Inhibition of histone H3 acetylation at lysine 9 residue in human Kasumi 1 cells at 5 to 10 uM incubated for 12 hrs by Western blot analysis; assay type: functional, cell-based; settings: dose 5-10 µM
In short: (§2)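 Kasumi-1 leukemia cells (10⁶ per well) were treated 12 h with a range of compound concentrations. Total histones were extracted, and 2 μg was resolved by SDS-PAGE and transferred to PVDF. Blots were probed for H3K9ac, H3K18ac, H3K27ac and total H3, with anti-rabbit IgG secondary.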

Kasumi 1 [7] = assay: Inhibition of histone H3 acetylation at lysine 27 residue in human Kasumi 1 cells at 5 to 10 uM incubated for 12 hrs by Western blot analysis; assay type: functional, cell-based; settings: dose 5-10 µM; in short: as §2
Kasumi 1 [8] = assay: Inhibition of histone H3 acetylation at lysine 18 residue in human Kasumi 1 cells incubated for 12 hrs by Western blot analysis; assay type: functional, cell-based; settings: dose 5-10 µM, DDE = dose-dependent effect; in short: as §2
MCF7 = assay: Antiproliferative activity against human MCF7 cells assessed as reduction in cell growth incubated for 5 days by XTT assay; assay type: functional, cell-based; settings: MCF7, 120 h
In short: (§3)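 Solid tumour cells were seeded at 10⁵ per well in DMEM with 10% FBS and penicillin/streptomycin and allowed to attach overnight. They were then exposed to increasing compound concentrations for 5 days. Viability was read by XTT, and EC50 came from dose-response curves.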

PANC-1 = assay: Antiproliferative activity against human PANC-1 cells assessed as reduction in cell growth incubated for 5 days by XTT assay; assay type: functional, cell-based; settings: PANC-1, 120 h; in short: as §3
[9] = Antiproliferative activity against human MDA-Panc-28 cells assessed as reduction in cell growth incubated for 5 days by XTT assay; assay type: functional, cell-based; settings: MDA-Panc-28, 120 h; in short: as §3
MOLM-13 [10] = assay: Antiproliferative activity against human MOLM-13 cells assessed as reduction in cell growth incubated for 5 days by XTT assay; assay type: functional, cell-based; settings: MOLM-13, 120 h
In short: (§4)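 Blood cancer cells were plated at 10⁶ per well in RPMI-1640 with 20% FBS and penicillin/streptomycin and grown with increasing compound concentrations at 37 °C, 5% CO₂. Viability was measured by XTT, and EC50 was calculated from dose-response curves.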

MV4-11 = assay: Antiproliferative activity against human MV4-11 cells assessed as reduction in cell growth incubated for 5 days by XTT assay; assay type: functional, cell-based; settings: MV4-11, 120 h; in short: as §4
RPMI-8226 [11] = assay: Antiproliferative activity against human RPMI-8226 cells assessed as reduction in cell growth incubated for 5 days by XTT assay; assay type: functional, cell-based; settings: RPMI-8226, 120 h; in short: as §4
MDA-MB-231 [12] = assay: Antiproliferative activity against human MDA-MB-231 cells assessed as reduction in cell growth incubated for 5 days by XTT assay; assay type: functional, cell-based; settings: MDA-MB-231, 120 h
LNCaP [13] = assay: Antiproliferative activity against human LNCaP cells assessed as reduction in cell growth incubated for 5 days by XTT assay; assay type: functional, cell-based; settings: 120 h; in short: as §3
PC-3 [14] = assay: Antiproliferative activity against human PC-3 cells assessed as reduction in cell growth incubated for 5 days by XTT assay; assay type: functional, cell-based; settings: PC-3, 120 h
MDA-MB-231 [15] = assay: Antiproliferative activity against human MDA-MB-231 cells assessed as reduction in cell growth incubated for 3 to 5 days by CellTiter-Glo luminescent cell viability assay; assay type: functional, cell-based
PC-3 [16] = assay: Antiproliferative activity against human PC-3 cells assessed as reduction in cell growth incubated for 3 to 5 days by CellTiter-Glo luminescent cell viability assay; assay type: functional, cell-based
LNCaP [17] = assay: Antiproliferative activity against human LNCaP cells assessed as reduction in cell growth incubated for 3 to 5 days by CellTiter-Glo luminescent cell viability assay; assay type: functional, cell-based
MOLM-13 [18] = assay: Antiproliferative activity against human MOLM-13 cells assessed as reduction in cell growth incubated for 3 to 5 days by CellTiter-Glo luminescent cell viability assay; assay type: functional, cell-based
RPMI-8226 [19] = assay: Antiproliferative activity against human RPMI-8226 cells assessed as reduction in cell growth incubated for 3 to 5 days by CellTiter-Glo luminescent cell viability assay; assay type: functional, cell-based

T1 sequence (Q09472 whole entry, the tested form may be a part): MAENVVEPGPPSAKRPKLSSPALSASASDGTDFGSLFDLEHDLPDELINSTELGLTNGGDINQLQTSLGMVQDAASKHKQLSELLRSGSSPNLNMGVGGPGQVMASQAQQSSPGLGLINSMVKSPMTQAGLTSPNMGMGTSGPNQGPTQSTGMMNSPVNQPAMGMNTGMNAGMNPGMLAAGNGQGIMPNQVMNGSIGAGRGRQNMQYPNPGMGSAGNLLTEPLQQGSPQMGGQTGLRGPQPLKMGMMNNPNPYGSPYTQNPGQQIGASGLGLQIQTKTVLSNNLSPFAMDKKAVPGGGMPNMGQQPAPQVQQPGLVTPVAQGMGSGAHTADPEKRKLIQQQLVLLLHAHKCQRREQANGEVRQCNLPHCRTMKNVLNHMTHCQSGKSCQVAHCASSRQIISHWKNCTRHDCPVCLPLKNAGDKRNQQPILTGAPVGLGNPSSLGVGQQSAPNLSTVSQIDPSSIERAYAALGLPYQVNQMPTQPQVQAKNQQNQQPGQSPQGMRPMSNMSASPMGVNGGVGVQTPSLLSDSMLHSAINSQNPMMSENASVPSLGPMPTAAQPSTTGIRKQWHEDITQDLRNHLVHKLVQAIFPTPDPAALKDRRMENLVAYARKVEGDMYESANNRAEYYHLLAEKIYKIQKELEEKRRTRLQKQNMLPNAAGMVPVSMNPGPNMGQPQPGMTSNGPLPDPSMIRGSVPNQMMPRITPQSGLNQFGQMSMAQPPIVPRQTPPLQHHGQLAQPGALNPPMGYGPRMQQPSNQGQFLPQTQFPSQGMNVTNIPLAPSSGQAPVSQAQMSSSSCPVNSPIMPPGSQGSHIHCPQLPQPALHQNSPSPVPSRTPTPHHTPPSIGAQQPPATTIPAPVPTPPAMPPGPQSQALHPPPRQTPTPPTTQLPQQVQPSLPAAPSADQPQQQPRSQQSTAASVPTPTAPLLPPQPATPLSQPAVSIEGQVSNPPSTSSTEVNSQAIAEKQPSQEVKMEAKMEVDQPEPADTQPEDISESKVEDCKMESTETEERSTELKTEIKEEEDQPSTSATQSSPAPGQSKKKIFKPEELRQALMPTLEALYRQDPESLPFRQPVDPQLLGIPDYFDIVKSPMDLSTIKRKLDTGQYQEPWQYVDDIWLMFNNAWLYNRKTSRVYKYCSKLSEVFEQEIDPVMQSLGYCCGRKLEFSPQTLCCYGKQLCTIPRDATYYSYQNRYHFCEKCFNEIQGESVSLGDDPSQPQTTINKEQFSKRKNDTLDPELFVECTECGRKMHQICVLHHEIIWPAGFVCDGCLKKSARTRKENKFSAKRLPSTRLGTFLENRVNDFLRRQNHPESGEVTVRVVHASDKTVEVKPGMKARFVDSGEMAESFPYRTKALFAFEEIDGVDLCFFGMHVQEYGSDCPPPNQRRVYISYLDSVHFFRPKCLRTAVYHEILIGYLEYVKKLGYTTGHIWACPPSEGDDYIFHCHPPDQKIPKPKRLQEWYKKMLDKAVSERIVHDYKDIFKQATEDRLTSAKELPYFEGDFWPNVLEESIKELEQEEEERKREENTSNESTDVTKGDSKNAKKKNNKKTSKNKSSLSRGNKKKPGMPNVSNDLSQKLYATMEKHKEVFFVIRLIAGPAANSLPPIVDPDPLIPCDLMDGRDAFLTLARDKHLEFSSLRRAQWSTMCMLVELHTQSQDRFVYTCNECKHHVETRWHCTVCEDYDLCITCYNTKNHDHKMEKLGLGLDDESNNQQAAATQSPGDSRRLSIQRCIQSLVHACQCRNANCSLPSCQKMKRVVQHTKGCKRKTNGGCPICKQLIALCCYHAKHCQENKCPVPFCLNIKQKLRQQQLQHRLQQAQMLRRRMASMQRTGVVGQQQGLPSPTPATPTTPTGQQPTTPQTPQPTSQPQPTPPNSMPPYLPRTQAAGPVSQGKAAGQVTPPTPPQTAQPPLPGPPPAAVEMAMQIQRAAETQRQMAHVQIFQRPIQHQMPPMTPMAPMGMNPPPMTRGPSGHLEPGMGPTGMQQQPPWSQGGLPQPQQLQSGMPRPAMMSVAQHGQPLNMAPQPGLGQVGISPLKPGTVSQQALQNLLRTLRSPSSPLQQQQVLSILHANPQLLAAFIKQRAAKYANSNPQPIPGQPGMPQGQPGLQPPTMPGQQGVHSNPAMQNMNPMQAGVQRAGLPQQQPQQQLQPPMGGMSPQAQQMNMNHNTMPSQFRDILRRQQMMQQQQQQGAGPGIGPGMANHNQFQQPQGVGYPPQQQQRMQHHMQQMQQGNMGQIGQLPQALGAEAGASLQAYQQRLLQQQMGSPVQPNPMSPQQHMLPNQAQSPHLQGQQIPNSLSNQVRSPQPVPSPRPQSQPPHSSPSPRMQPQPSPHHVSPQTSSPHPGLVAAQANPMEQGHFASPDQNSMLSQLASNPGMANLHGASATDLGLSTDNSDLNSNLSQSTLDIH
Sequence of Histone acetyltransferase KAT2B (Q92831 whole entry): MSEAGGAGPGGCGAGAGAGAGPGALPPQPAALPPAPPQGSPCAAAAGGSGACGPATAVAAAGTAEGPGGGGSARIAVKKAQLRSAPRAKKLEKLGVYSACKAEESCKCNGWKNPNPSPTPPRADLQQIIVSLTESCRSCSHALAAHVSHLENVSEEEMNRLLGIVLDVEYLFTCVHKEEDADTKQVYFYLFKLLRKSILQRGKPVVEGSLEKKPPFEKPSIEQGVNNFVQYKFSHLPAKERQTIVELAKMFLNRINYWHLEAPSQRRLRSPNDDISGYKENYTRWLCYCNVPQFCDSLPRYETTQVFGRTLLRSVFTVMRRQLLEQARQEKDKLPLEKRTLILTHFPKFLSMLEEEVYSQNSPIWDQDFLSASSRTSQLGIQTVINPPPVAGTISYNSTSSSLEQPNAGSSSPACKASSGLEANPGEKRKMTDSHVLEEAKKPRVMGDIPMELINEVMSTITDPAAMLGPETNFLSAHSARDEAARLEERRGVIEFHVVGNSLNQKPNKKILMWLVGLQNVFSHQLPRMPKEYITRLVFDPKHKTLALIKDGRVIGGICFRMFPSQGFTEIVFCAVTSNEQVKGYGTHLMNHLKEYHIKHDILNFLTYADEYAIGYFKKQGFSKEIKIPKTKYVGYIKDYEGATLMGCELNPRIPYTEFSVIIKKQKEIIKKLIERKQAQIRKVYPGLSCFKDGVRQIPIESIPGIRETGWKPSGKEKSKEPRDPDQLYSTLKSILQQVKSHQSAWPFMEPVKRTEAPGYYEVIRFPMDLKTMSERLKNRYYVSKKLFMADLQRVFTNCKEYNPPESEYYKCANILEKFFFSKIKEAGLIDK

N#Cc1ccc(-c2ncc(OCC3CCNCC3)nc2-c2ccc(Br)cc2)cc1
IC50 [1]: > 10 µM
inhibition [2]: 0%

Fc1cc(-c2ncc(OCC3CCNCC3)nc2-c2ccc(Br)c(F)c2)ccc1Br
IC50 [1]: 11.8 µM

CN(C)CCCOc1cnc(-c2ccc(Br)cc2)c(-c2ccc(Br)cc2)n1
IC50 [1]: > 10 µM
inhibition [2]: 4.8%

Clc1ccc(-c2ncc(OCC3CCNCC3)nc2-c2ccc(Cl)cc2)cc1
IC50 [1]: > 10 µM

NCCCCOc1cnc(-c2ccc(Br)cc2)c(-c2ccc(Br)cc2)n1
IC50 [1]: > 10 µM

Ic1ccc(-c2ncc(OCC3CCNCC3)nc2-c2ccc(I)cc2)cc1
IC50 [1]: 7.8 µM

c1cc(-c2ccc(-c3ncc(OCC4CCNCC4)nc3-c3ccc(-c4ccoc4)cc3)cc2)co1
IC50 [1]: 1.4 µM
IC50 [3]: 7.2 µM
IC50 (CREB-binding protein): 2.2 µM
IC50 [4]: > 100 µM
IC50 [5]: > 100 µM
inhibition (Kasumi 1 [6]): Active
inhibition (Kasumi 1 [7]): Active
inhibition (Kasumi 1 [8]): Dde
EC50 (MCF7): 5.3 µM
EC50 (PANC-1): 1.2 µM
EC50 [9]: 4.3 µM
EC50 (MOLM-13 [10]): 3.6 µM
EC50 (MV4-11): 8.7 µM
EC50 (RPMI-8226 [11]): 6.4 µM

NCCCOc1cnc(-c2ccc(Br)cc2)c(-c2ccc(Br)cc2)n1
IC50 [1]: > 10 µM
EC50 (MCF7): > 20 µM
EC50 (MDA-MB-231 [12]): > 20 µM
EC50 (LNCaP [13]): > 20 µM
EC50 (PC-3 [14]): > 20 µM
EC50 (PANC-1): > 20 µM
EC50 [9]: > 20 µM
EC50 (MOLM-13 [10]): > 20 µM
EC50 (MV4-11): > 20 µM
EC50 (RPMI-8226 [11]): > 20 µM

Cc1ccc(-c2ncc(OCC3CCNCC3)cc2-c2ccc(CO)cc2)cc1
IC50 [1]: 62.6 µM

O=C(O)c1cnc(-c2ccc(Br)cc2)c(-c2ccc(Br)cc2)n1
IC50 [1]: > 10 µM
inhibition [2]: 30%

Brc1ccc(-c2ncc(OCC3CCNC3)nc2-c2ccc(Br)cc2)cc1 (configuration not stated)
IC50 [1]: > 10 µM

CC(C)(C)c1ccc(-c2ncc(OCC3CCNCC3)nc2-c2ccc(C(C)(C)C)cc2)cc1
IC50 [1]: 17.6 µM

Brc1ccc(-c2ncc(OCC3CCNCC3)nc2-c2ccc(Br)c(Br)c2)cc1Br
inhibition [2]: 50%

c1cc(-c2ccc(-c3ncc(OCC4CCNCC4)nc3-c3ccc(-c4ccncc4)cc3)cc2)ccn1
IC50 [1]: > 10 µM
inhibition [2]: 39%

CNC(=O)Nc1ccc2c(c1)CC[C@@]21OC(=O)N(CC(=O)N(Cc2ccc(F)cc2)[C@@H](C)C(F)(F)F)C1=O (single isomer, unassigned) [A-485]
EC50 (MDA-MB-231 [15]): > 10 µM
EC50 (PC-3 [16]): 2.1 µM
EC50 (LNCaP [17]): 0.26 µM
EC50 (MOLM-13 [18]): 0.35 µM
EC50 (RPMI-8226 [19]): 0.16 µM

CCc1ccc(-c2ncc(OCC3CCNCC3)nc2-c2ccc(CC)cc2)cc1
IC50 [1]: 10 µM
inhibition [2]: 55%
